Series [1] deals with Rattus norvegicus. The series is described as follows: Cardiotoxicity in Wistar rat assessed as hear beats per min at 10 mg/kg, iv after 10 mins by ECG analysis. The class given is toxicity, organism-based. Also on record: dose 10 mg/kg, route intravenous. Particulars: in vivo.
Series [2] concerns Rattus norvegicus. As to the kind of experiment: Cardiotoxicity in Wistar rat assessed as QT interval at 10 mg/kg, iv after 10 mins by ECG analysis. The class given is toxicity, organism-based. Also on record: dose 10 mg/kg, route intravenous. Particulars: in vivo.
In series [3] the test system is Rattus norvegicus. As to the kind of experiment: Cardiotoxicity in Wistar rat assessed as QRS interval at 10 mg/kg, iv after 10 mins by ECG analysis. In kind it is toxicity, organism-based. Set-up: dose 10 mg/kg, route intravenous. Particulars: in vivo.
The test system of series [4] is Rattus norvegicus. The series is described as follows: Cardiotoxicity in Wistar rat assessed as hear beats per min at 10 mg/kg, iv after 5 mins by ECG analysis. The class given is toxicity, organism-based. Also on record: dose 10 mg/kg, route intravenous. Particulars: in vivo. In a few lines: (§1)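 Male normotensive Wistar rats, 170–350 g, six per group. Compound given iv at a constant volume of 1 mL/kg. ECG was recorded just before dosing and at 1, 5 and 15 min after. PQ, QRS and QT intervals and heart rate were read from the trace. Groups were compared by one-way ANOVA.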

Series [5] concerns Rattus norvegicus. The series is described as follows: Cardiotoxicity in Wistar rat assessed as QRS interval at 10 mg/kg, iv after 5 mins by ECG analysis. In kind it is toxicity, organism-based. Set-up: dose 10 mg/kg, route intravenous. Particulars: in vivo. In a few lines:
as §1

For series [6], the system named is Rattus norvegicus. The series is described as follows: Hypotensive activity in normotensive Wistar rat assessed as reduction of systolic blood pressure at 0.31 mg/kg, iv after 60 mins. The class given is functional, Artery. In short, it runs like this:
(§2)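 Male normotensive Wistar rats (170–350 g) anaesthetised with thiopental 75 mg/kg ip; right carotid artery cannulated with heparinised saline-filled polyethylene tubing for pressure recording. After a 5 min stabilisation, compound given into the caudal vein at 1 mL/kg. Systolic pressure is recorded at 0, 5, 10, 20, 30 and 60 min, and the data are reported as mean ± SEM of five to six animals, with one-way ANOVA.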

The subject of series [7] is Rattus norvegicus. The series is described as follows: Hypotensive activity in normotensive Wistar rat assessed as reduction of systolic blood pressure at 0.31 mg/kg, iv after 5 mins. The class given is functional, Artery. In short, it runs like this: as §2
Series [8] has as its system Rattus norvegicus. The series is described as follows: Hypotensive activity in normotensive Wistar rat assessed as reduction of diastolic blood pressure at 0.16 mg/kg, iv after 20 mins. The class given is functional, Artery. In a few lines:
(§3)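 Male normotensive Wistar rats were anaesthetised with thiopental 75 mg/kg ip. The right carotid artery was cannulated with heparinised saline for pressure recording. After 5 min of stabilisation, compound was injected into the tail vein at 1 mL/kg. Systolic and diastolic pressure were followed up to 60 min. Data are means ± SEM of 5–6 rats, analysed by one-way ANOVA.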

Series [9] concerns Rattus norvegicus. The series is described as follows: Hypotensive activity in normotensive Wistar rat assessed as reduction of diastolic blood pressure at 0.16 mg/kg, iv after 30 mins. The class given is functional, Artery. In short, it runs like this: as §3
In series [10] the test system is Rattus norvegicus. As to the kind of experiment: Hypotensive activity in normotensive Wistar rat assessed as reduction of systolic blood pressure at 1.25 mg/kg, iv after 60 mins. In kind it is functional, Artery. In a few lines: as §2
In series [11] the test system is Rattus norvegicus. As to the kind of experiment: Hypotensive activity in normotensive Wistar rat assessed as reduction of systolic blood pressure at 1.25 mg/kg, iv after 30 mins. In kind it is functional, Artery. In short, it runs like this:
as §2

In series [12] the test system is Rattus norvegicus. As to the kind of experiment: Hypotensive activity in normotensive Wistar rat assessed as reduction of systolic blood pressure at 1.25 mg/kg, iv after 20 mins. In kind it is functional, Artery. In a few lines:
as §2

The subject of series [13] is Rattus norvegicus. As to the kind of experiment: Hypotensive activity in normotensive Wistar rat assessed as reduction of systolic blood pressure at 1.25 mg/kg, iv after 5 mins. In kind it is functional, Artery. In a few lines: as §2
The test system of series [14] is Rattus norvegicus. The series is described as follows: Cardiotoxicity in Wistar rat assessed as QRS interval at 5 mg/kg, iv after 15 mins by ECG analysis. Set-up: dose 5 mg/kg, route intravenous. In kind it is toxicity, organism-based. Particulars: in vivo, 0.25 h. In short, it runs like this:
as §1

In series [15] the test system is Rattus norvegicus. As to the kind of experiment: Hypotensive activity in normotensive Wistar rat assessed as reduction of diastolic blood pressure at 0.625 mg/kg, iv after 10 mins. The class given is functional, Artery. In short, it runs like this: as §3
Series [16] has as its system Rattus norvegicus. The series is described as follows: Hypotensive activity in normotensive Wistar rat assessed as reduction of systolic blood pressure at 0.625 mg/kg, iv after 10 mins. The class given is functional, Artery. In a few lines:
as §2

This is an account of results in ChEMBL document CHEMBL2311390, “Synthesis and preliminary evaluation of pharmacological properties of some piperazine derivatives of xanthone” (Bioorg Med Chem, 2013).

SMILES strings stand for the structures.

On to `Cl.Cl.Cl.O=c1c2ccc(Cl)cc2oc2c(OCC(O)CN3CCN(Cc4ccccc4)CC3)cccc12` (racemic), for which the Activity was 285 bpm in the series with Rattus norvegicus [1]; 72.8 ms in the series on Rattus norvegicus [2]; 19.6 ms with Rattus norvegicus [3]; 295.3 bpm in the series on Rattus norvegicus [4]; 19.2 ms in the series with Rattus norvegicus [5].

For the molecule `COc1ccccc1N1CCN(CC(O)COc2cccc3c(=O)c4ccccc4oc23)CC1.Cl` (racemic), the Activity in the series with Rattus norvegicus [6] is listed as 116 mmHg; with Rattus norvegicus [7] it was 122.8 mmHg; in the series on Rattus norvegicus [8] it was 103.8 mmHg; in the series with Rattus norvegicus [9] it was 101.8 mmHg.

As to `Cl.Cl.Cl.O=c1c2ccc(Cl)cc2oc2c(OCC(O)CN3CCN(CCOc4ccccc4)CC3)cccc12` (racemic), the Activity with Rattus norvegicus [1] amounted to 242.43 bpm; in the series on Rattus norvegicus [2], 50.48 ms; in the series on Rattus norvegicus [3], 20.32 ms; with Rattus norvegicus [4] it was 303.69 bpm; in the series on Rattus norvegicus [5], 18.8 ms; in the series with Rattus norvegicus [10] it was 114.8 mmHg. Moreover, the results for the Activity with Rattus norvegicus [11], in the series with Rattus norvegicus [12] and in the series with Rattus norvegicus [13] were 113.2 mmHg, 110.8 mmHg and 117.2 mmHg, respectively.

Turning to `Cl.Cl.Cl.O=c1c2ccc(Cl)cc2oc2c(OCC(O)CN3CCN(C/C=C/c4ccccc4)CC3)cccc12` (racemic), the Activity with Rattus norvegicus [14] was found to be 20.3 ms.

With `COc1ccccc1N1CCN(CC(COc2cccc3c(=O)c4ccccc4oc23)OC(C)=O)CC1.Cl` (racemic), the Activity stood at 96.4 mmHg with Rattus norvegicus [15]; 123.8 mmHg with Rattus norvegicus [16]; 116.6 mmHg in the series on Rattus norvegicus [10]; 117.6 mmHg with Rattus norvegicus [11]; 117 mmHg with Rattus norvegicus [12]; 119 mmHg in the series on Rattus norvegicus [13].

`Cl.Cl.O=c1c2ccccc2oc2c(OCC(O)CN3CCN(C/C=C/c4ccccc4)CC3)cccc12` (racemic): in the series on Rattus norvegicus [14], the Activity came to 24 ms.

Consider `COc1ccccc1N1CCN(CCCOc2cccc3c(=O)c4ccccc4oc23)CC1.Cl`, for which the Activity in the series on Rattus norvegicus [6] is on record as 116 mmHg; in the series with Rattus norvegicus [7], 122 mmHg; in the series on Rattus norvegicus [15], 106.5 mmHg; in the series on Rattus norvegicus [16], 125.5 mmHg; in the series with Rattus norvegicus [8], 101 mmHg; in the series on Rattus norvegicus [9] it was 100 mmHg.
